ChEMBL document CHEMBL5329172, “Chloroacetamide fragment library screening identifies new scaffolds for covalent inhibition of the TEAD·YAP1 interaction” (RSC Med Chem, 2023)
pIC50, pKi: −log10 of the molar value. Activity calls are given as the source filed them. The calls are words filed in the database; no cut-off is given here.

Columns and labels:
YAP1-TEAD4 [1] = biological target: T1, YAP1-TEAD4 (Homo sapiens, UniProt Q15561); experiment: (§1) Inhibition of GST-tagged TEAD4 (217 to 434 residues) (unknown origin) expressed in Escherichia coli BL21 (DE3) cells/FAM-labelled YAP1 (60 to 99 residues)(unknown origin) protein-protein interaction preincubated for 24 hrs at 4 degree C with TEAD4 followed by fluorescent labelled YAP1 addition by fluorescence polarization assay
T1 sequence (P46937 whole entry, the tested form may be a part): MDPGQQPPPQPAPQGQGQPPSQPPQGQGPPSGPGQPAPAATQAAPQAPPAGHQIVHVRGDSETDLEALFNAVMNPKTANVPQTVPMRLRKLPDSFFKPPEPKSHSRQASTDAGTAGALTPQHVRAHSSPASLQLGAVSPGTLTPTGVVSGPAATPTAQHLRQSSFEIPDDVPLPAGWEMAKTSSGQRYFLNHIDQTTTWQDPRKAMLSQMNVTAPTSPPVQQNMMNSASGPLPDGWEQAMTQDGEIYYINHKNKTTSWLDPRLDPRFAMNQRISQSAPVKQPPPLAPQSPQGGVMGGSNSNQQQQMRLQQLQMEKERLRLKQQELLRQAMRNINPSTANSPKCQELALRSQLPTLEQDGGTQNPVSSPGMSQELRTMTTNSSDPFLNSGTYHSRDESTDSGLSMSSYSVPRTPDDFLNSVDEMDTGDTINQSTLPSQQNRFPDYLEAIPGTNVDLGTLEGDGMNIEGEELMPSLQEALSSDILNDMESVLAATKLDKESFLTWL
T1 sequence (Q15561 whole entry, the tested form may be a part): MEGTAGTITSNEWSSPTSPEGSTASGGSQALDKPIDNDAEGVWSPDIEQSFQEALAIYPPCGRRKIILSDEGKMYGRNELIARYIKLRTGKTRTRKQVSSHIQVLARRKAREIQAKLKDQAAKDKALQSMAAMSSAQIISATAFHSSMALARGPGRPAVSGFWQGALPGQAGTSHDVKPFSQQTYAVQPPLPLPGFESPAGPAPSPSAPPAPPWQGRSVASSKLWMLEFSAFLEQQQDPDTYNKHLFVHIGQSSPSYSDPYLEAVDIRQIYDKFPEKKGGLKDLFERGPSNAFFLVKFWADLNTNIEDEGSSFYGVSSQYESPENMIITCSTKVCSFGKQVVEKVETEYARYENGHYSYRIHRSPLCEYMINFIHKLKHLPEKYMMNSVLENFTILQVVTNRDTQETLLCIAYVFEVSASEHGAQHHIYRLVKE
Procedure, shortened: (§2)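 FP: 64 nM TEAD4, TEAD4C367S, TEAD2 or TEAD3, or 250 nM TEAD1, was preincubated with compound for 24 h at 4 °C in PBS with 0.01% Triton X-100. FAM-YAP1 60–99 peptide (disulfide-crosslinked) was then added at 16 nM final. Polarization was read at ex 485/em 535 nm. Percent inhibition was taken relative to no-compound and no-protein controls. The single-point primary screen used 50 μM.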

[2] = biological target: T2, YAP1-TEAD4 (Homo sapiens) (UniProt P46937+Q15561); experiment: as §1, with “interaction assessed as maximum inhibition at 50 uM” for “interaction”; procedure, shortened: as §2
Homo sapiens [3] = organism: Homo sapiens; experiment: (§3) Covalent inhibition of GST-tagged TEAD4 C367S mutant (unknown origin) expressed in Escherichia coli BL21 (DE3)/FAM-labelled YAP1 (60 to 99 residues)(unknown origin) protein-protein interaction assessed as protein-compound adduct formation at 100 uM incubated for 24 hrs at 4 degree C followed by mass spectrometry analysis
Procedure, shortened: (§4)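 Intact-protein MS: 2.5 μM protein (TEAD4 217–434 with GST cleaved, TEAD4C367S, TEAD1 209–426, TEAD2 217–447 or TEAD3 210–427) incubated with 100 μM compound in PBS for 24 h at 4 °C. Samples were centrifuged to remove precipitate, desalted on a C3 reverse-phase column with a water/acetonitrile 0.1% formic acid gradient, and masses were read by Q-TOF. Adduct peaks were reported as percent.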

[4] = biological target: T2, YAP1-TEAD4 (Homo sapiens); experiment: as §3, with “(217 to 434 residues)” for “C367S mutant”, “(DE3) cells/FAM-labelled” for “(DE3)/FAM-labelled”, “formation by second order rate constant, kinact/ki ratio” for “formation”, “0.5 to 6” for “24”; conditions: time 0.5-6 hrs
Procedure, shortened: (§5)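 Kinetics by MS: 2.5 μM TEAD4 was incubated at 4 °C with 3.1–100 μM compound. Aliquots were quenched with 0.1 M formic acid at set times from 0.5 h upward and analysed by whole-protein MS. Adduct relative to unreacted protein was fit to 100×(1−e^(−kobs·t)) to give kobs. kobs versus concentration was fit hyperbolically for kinact and KI, or linearly for kinact/KI where no plateau was reached.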

[5] = biological target: Transcriptional coactivator YAP1/Transcriptional enhancer factor TEF-1 (Homo sapiens, UniProt P28347); experiment: as §1, with “TEAD1 (209” for “GST-tagged TEAD4 (217”, “426” for “434”, “compound” for “TEAD4”; procedure, shortened: as §2
Chain of Transcriptional coactivator YAP1/Transcriptional enhancer factor TEF-1 (P46937 whole entry): as the sequence (P46937 whole entry, the tested form may be a part) above
Chain of Transcriptional coactivator YAP1/Transcriptional enhancer factor TEF-1 (P28347 whole entry): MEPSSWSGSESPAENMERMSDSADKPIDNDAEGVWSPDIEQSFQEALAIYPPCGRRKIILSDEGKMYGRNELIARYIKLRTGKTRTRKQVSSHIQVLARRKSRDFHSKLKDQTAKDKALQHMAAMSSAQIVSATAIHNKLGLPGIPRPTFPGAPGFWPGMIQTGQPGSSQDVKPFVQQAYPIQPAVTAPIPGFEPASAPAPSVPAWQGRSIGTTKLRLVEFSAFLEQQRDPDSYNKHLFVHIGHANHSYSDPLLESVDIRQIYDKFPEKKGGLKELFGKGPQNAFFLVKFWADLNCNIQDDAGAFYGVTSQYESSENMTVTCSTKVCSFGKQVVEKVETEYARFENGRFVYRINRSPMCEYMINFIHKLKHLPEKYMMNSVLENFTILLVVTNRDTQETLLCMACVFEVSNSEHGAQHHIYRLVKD

TEAD2-YAP1 = TEAD2-YAP1 (Homo sapiens, UniProt Q15562); experiment: as §1, with “TEAD2” for “GST-tagged TEAD4”, “447” for “434”, “compound” for “TEAD4”; procedure, shortened: as §2
Chain of TEAD2-YAP1 (P46937 whole entry): as the sequence (P46937 whole entry, the tested form may be a part) above
Chain of TEAD2-YAP1 (Q15562 whole entry): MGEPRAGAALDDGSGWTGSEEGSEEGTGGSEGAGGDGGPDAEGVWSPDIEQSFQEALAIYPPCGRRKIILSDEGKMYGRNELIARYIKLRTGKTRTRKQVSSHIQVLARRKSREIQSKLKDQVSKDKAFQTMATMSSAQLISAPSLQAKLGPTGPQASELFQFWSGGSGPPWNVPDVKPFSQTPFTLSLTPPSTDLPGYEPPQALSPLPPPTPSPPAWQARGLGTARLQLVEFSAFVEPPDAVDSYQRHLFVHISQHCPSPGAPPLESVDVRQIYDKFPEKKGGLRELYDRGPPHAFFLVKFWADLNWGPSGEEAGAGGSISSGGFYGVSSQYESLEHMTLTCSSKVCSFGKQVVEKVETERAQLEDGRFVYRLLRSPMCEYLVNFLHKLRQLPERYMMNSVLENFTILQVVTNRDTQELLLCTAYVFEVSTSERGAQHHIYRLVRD

[6] = biological target: T3, TEAD3-YAP1 (Homo sapiens) (UniProt P46937+Q99594); experiment: as §1, with “TEAD3 (210” for “GST-tagged TEAD4 (217”, “427” for “434”, “compound” for “TEAD4”; procedure, shortened: as §2
T3 sequence (P46937 whole entry, looked up, the tested form may be a part): as the sequence (P46937 whole entry, the tested form may be a part) above
T3 sequence (Q99594 whole entry, looked up, the tested form may be a part): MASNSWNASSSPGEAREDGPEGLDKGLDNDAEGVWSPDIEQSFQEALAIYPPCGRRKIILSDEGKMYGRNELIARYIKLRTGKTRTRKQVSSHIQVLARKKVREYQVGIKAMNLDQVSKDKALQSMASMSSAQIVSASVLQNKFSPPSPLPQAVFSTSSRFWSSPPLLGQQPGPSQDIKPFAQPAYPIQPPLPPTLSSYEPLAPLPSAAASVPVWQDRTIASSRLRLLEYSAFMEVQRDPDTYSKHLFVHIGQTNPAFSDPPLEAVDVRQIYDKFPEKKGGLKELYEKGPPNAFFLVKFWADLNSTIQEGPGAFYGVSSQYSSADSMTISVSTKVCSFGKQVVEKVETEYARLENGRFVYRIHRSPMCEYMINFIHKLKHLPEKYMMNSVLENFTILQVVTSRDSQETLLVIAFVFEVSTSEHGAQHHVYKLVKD

[7] = biological target: T4, Transcriptional coactivator YAP1/Transcriptional enhancer factor TEF-1 (Homo sapiens) (UniProt P46937+P28347); experiment: as §3, with “TEAD1 (209 to 426 residues)” for “GST-tagged TEAD4 C367S mutant”, “(DE3) cells/FAM-labelled” for “(DE3)/FAM-labelled”; procedure, shortened: as §4
T4 sequence (P28347 whole entry, looked up, the tested form may be a part): as the sequence (P28347 whole entry) above
T4 sequence (P46937 whole entry, looked up, the tested form may be a part): as the sequence (P46937 whole entry, the tested form may be a part) above

[8] = biological target: T2, YAP1-TEAD4 (Homo sapiens); experiment: as §3, with “(217 to 434 residues)” for “C367S mutant”, “(DE3) cells/FAM-labelled” for “(DE3)/FAM-labelled”; procedure, shortened: as §4
[9] = biological target: T2, YAP1-TEAD4 (Homo sapiens); experiment: (§6) Covalent inhibition of GST-tagged TEAD4 (217 to 434 residues) (unknown origin) expressed in Escherichia coli BL21 (DE3) cells/FAM-labelled YAP1 (60 to 99 residues)(unknown origin) protein-protein interaction assessed as second protein-compound adduct formation at 100 uM incubated for 24 hrs at 4 degree C followed by mass spectrometry analysis; procedure, shortened: as §4
Homo sapiens [10] = organism: Homo sapiens; experiment: as §1, with “TEAD4 C367S mutant” for “TEAD4 (217 to 434 residues)”, “TEAD4 C367S mutant” for “TEAD4”; procedure, shortened: as §2
S2 = experiment: Inhibition of uPAR (unknown origin) expressed in S2 cells/FAM-labelled alpha-helical peptide AE-147 (unknown origin) protein-protein interaction preincubated for 24 hrs at 4 degree C with uPAR followed by fluorescent labelled AE-147 addition by fluorescence polarization assay; conditions: Homo sapiens
Procedure, shortened: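 Counter-screen FP: 250 nM uPAR lacking the GPI anchor (from S2 cells) was preincubated with compound for 24 h at 4 °C in PBS with 0.01% Triton X-100. AE-147-FAM peptide was then added at 100 nM final and polarization read at ex 485/em 535 nm.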

YAP1-TEAD4 [11] = biological target: T1, YAP1-TEAD4; experiment: as §1, with “0.5” for “24”
Procedure, shortened: (§7)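 Time-course FP: 64 nM TEAD4 was preincubated with varying compound concentrations for 0.5, 6, 24 or 48 h at 4 °C in PBS with 0.01% Triton X-100. 16 nM FAM-YAP1 60–99 peptide was then added and polarization read at 485/535 nm, n = 2. Inhibition was taken relative to no-compound and no-protein controls.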

YAP1-TEAD4 [12] = biological target: T1, YAP1-TEAD4; experiment: as §1, with “6” for “24”; procedure, shortened: as §7
YAP1-TEAD4 [13] = biological target: T1, YAP1-TEAD4; experiment: as §1, with “48” for “24”; procedure, shortened: as §7
[14] = biological target: T2, YAP1-TEAD4 (Homo sapiens); experiment: as §1, with “interaction assessed maximum inhibition” for “interaction”, “0.5” for “24”; procedure, shortened: as §7
[15] = biological target: T2, YAP1-TEAD4 (Homo sapiens); experiment: as §1, with “interaction assessed maximum inhibition” for “interaction”, “6” for “24”; procedure, shortened: as §7
[16] = biological target: T2, YAP1-TEAD4 (Homo sapiens); experiment: as §1, with “interaction assessed maximum inhibition” for “interaction”, “48” for “24”; procedure, shortened: as §7
YAP1-TEAD4 [17] = biological target: T1, YAP1-TEAD4; experiment: as §6, with “as” for “as second”, “formation by measuring inhibition constant” for “formation”, “0.5 to 6” for “24”; procedure, shortened: as §5
[18] = biological target: T2, YAP1-TEAD4 (Homo sapiens); experiment: as §6, with “as” for “as second”, “formation by measuring reaction half life” for “formation”, “0.5 to 6” for “24”; conditions: time 0.5-6 hrs; procedure, shortened: as §5
[19] = biological target: T2, YAP1-TEAD4 (Homo sapiens); experiment: as §6, with “additional” for “second”; procedure, shortened: as §4
[20] = biological target: T4, Transcriptional coactivator YAP1/Transcriptional enhancer factor TEF-1 (Homo sapiens); experiment: as §1, with “TEAD1 (209” for “GST-tagged TEAD4 (217”, “426” for “434”, “compound” for “TEAD4”; procedure, shortened: as §2
[21] = biological target: T5, TEAD2-YAP1 (Homo sapiens) (UniProt P46937+Q15562); experiment: as §1, with “TEAD2” for “GST-tagged TEAD4”, “447” for “434”, “compound” for “TEAD4”; procedure, shortened: as §2
T5 sequence (P46937 whole entry, looked up): as the sequence (P46937 whole entry, the tested form may be a part) above
T5 sequence (Q15562 whole entry, looked up): as the sequence (Q15562 whole entry) above

[22] = biological target: T5, TEAD2-YAP1 (Homo sapiens); experiment: as §1, with “TEAD2” for “GST-tagged TEAD4”, “447” for “434”, “interaction assessed as maximum inhibition at 50 uM” for “interaction”, “compound” for “TEAD4”; procedure, shortened: as §2
[23] = as §1, with “TEAD4 C367S mutant” for “TEAD4 (217 to 434 residues)”, “TEAD4 C367S mutant” for “TEAD4”; design: species or system Homo sapiens; procedure, shortened: as §2
[24] = biological target: T5, TEAD2-YAP1 (Homo sapiens); experiment: as §6, with “TEAD2” for “GST-tagged TEAD4”, “447” for “434”, “as” for “as second”; procedure, shortened: as §4
[25] = biological target: T3, TEAD3-YAP1 (Homo sapiens); experiment: as §6, with “TEAD3 (210” for “GST-tagged TEAD4 (217”, “427” for “434”, “as” for “as second”; procedure, shortened: as §4
[26] = biological target: T4, Transcriptional coactivator YAP1/Transcriptional enhancer factor TEF-1 (Homo sapiens); experiment: as §1, with “TEAD1 (209” for “GST-tagged TEAD4 (217”, “426” for “434”, “interaction assessed as maximum inhibition at 50 uM” for “interaction”, “compound” for “TEAD4”; procedure, shortened: as §2

SMILES | pIC50 (YAP1-TEAD4 [1]) | Imax [2] [%] | inhibition (Homo sapiens [3]) | Ratio [4] [M⁻¹ s⁻¹] | pIC50 (TEAD2-YAP1) | inhibition [6] | inhibition [7] | percent protein-compound adduct formation [8] [%] | percent second protein-compound adduct [9] [%] | pIC50 (YAP1-TEAD4 [11]) | pIC50 (YAP1-TEAD4 [12]) | pIC50 (YAP1-TEAD4 [13]) | Imax [15] [%] | Imax [16] [%] | pKi (YAP1-TEAD4 [17]) | T1/2 [18] [h] | inhibition [20] | Imax [22] [%] | inhibition (Homo sapiens [10]) | inhibition (S2) | also measured
CCOc1ccc(S(=O)(=O)N2CCN(C(=O)CCl)CC2)cc1 | 4.95 | 44 |  | 2.4 | 4.33 | inactive | Active | 100 |  |  | 4.25 | 4.71 | 45 | 45 |  |  |  | 14 | inactive | inactive | 
COc1ccccc1CN(C(=O)CCl)C(C(=O)NC1CCCCC1)c1ccncc1 (stereo unspecified) | 4.68 | 100 |  |  |  |  |  |  |  |  |  |  |  |  |  |  |  |  |  | inactive | pIC50 [23]: 4.55
CCS(=O)(=O)Oc1ccc(CN(Cc2ccc(F)cc2)C(=O)CCl)cc1 | 5.38 | 37 | inactive | 1.3 | 4.66 | inactive | Active | 46 | 11 |  | 4.26 | 5.28 | 38 | 38 | 4.34 | 3.3 | inactive | 22 | inactive | inactive | percent protein-compound adduct formation [19]: 20%
COc1cccc(C2CC(Cc3cccs3)=NN2C(=O)CCl)c1OC (stereo unspecified) | 5.48 | 48 | inactive | 8.3 | 5.51 | inactive | Active | 78 | 15 | 4.63 | 4.99 | 5.59 | 53 | 53 | 4.42 | 0.6 | inactive | 35 | inactive | inactive | Imax [14]: 53%; inhibition [24]: Active; inhibition [25]: Active
NC(=O)c1oc2ccccc2c1NC(=O)CCl | 6.05 | 35 | inactive | 0.3 | 3.60 | inactive | 100% |  |  | 4.40 |  |  |  |  |  |  |  |  |  |  | pIC50 [5]: 5.52; Imax [26]: 31%

Further compounds by rising pIC50 (YAP1-TEAD4 [1]), results first:

pIC50 (YAP1-TEAD4 [1]) | Imax [2] [%] | inhibition (Homo sapiens [3]) | Ratio [4] [M⁻¹ s⁻¹] | pIC50 (TEAD2-YAP1) | inhibition [6] | inhibition [7] | percent protein-compound adduct formation [8] [%] | percent second protein-compound adduct [9] [%] | pIC50 (YAP1-TEAD4 [11]) | pIC50 (YAP1-TEAD4 [12]) | pIC50 (YAP1-TEAD4 [13]) | Imax [15] [%] | Imax [16] [%] | pKi (YAP1-TEAD4 [17]) | T1/2 [18] [h] | inhibition [20] | Imax [22] [%] | SMILES | inhibition (Homo sapiens [10]) | inhibition (S2) | also measured
4.64 | 41 |  | 28.1 |  | inactive | Active | 100 |  |  | 4.42 | 5.33 | 33 | 33 | 4.03 | 0.1 | inactive |  | O=C(Nc1ccccc1)C1CCN(C(=O)CCl)CC1 | inactive | inactive | inhibition [21]: inactive
5.66 | 40 | inactive | 13.5 | 5.64 | inactive | Active | 85 | 15 | 4.74 | 5.23 | 5.85 | 35 | 35 |  |  | inactive | 29 | Cc1ccc(C2=NN(C(=O)CCl)C(c3ccco3)C2)cc1 (stereo unspecified) | inactive | inactive | Imax [14]: 35%; inhibition [24]: Active
5.85 | 35 | inactive | 1.6 | 4.06 | inactive | Active |  |  |  |  |  |  |  |  |  |  |  | O=C(CCl)NCCSc1ccc(Cl)cc1 |  |  | pIC50 [5]: 3.74
5.85 | 31 | inactive | 5.1 |  | inactive | Active | 55 | 18 | 5.01 | 5.34 | 6.05 | 37 | 37 | 4.76 | 2.2 | inactive |  | O=C(NCCc1ccccc1)C(c1cccs1)N(C(=O)CCl)c1cccc(Cl)c1 (stereo unspecified) | inactive | inactive | Imax [14]: 37%; percent protein-compound adduct formation [19]: 17%; inhibition [21]: inactive
